Experiments:
Homo sapiens [1] = species on record: Homo sapiens; assay: In vitro inhibition of gamma-interferon release by human […]; format: functional
Outline: (§1)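 Human PBMC were isolated from buffy coats and diluted 1:1 in saline. Cells were held at 5×10^5 cells/mL in RPMI1640 with 2 mM glutamine and penicillin/streptomycin, then preincubated 30 min with compound. IL-12: 2% FCS, IFN-γ 95 ng/mL for 18 h, then LPS for 24 h. IL-2 and IFN-γ: 10% FCS, phytohemagglutinin for 48 h. Supernatant cytokine measured by sandwich ELISA.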

Mus musculus [2] = assay: Inhibition of ear weight induced by 12-O-tetradecanoylphorbol-13-acetate (TPA) in murine chronic irritative contact dermatitis model at 0.5 mg/ear (in vivo); format: functional
Outline: (§2)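 Murine TPA-induced chronic irritative ear dermatitis, with compound given topically per ear. Ear swelling and ear weight were determined 5 h after the last application. Values are mean % inhibition ± SEM of three to five experiments.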

Mus musculus [3] = species on record: Mus musculus; assay: Inhibition of ear swelling in oxazolone-induced murine allergic contact dermatitis at 0.5 mg/ear at 24 hr; format: functional
Outline: (§3)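 Groups of six female inbred BALB/cABOM mice (18–21 g) were sensitized with oxazolone on the clipped abdomen 7 days before right-ear challenge. Compound in acetone (20 μL) or vehicle was applied once, 30 min after challenge. Ear swelling (right minus left ear thickness) was read at 24, 48 and 72 h. Values are mean % inhibition ± SEM of four or five experiments.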

Mus musculus [4] = assay: Inhibition of ear swelling induced by 12-O-tetradecanoylphorbol-13-acetate (TPA) in murine chronic irritative contact dermatitis model at 0.5 mg/ear (in vivo); format: functional; outline: as §2
[5] = molecular target: Mitogen-activated protein kinase; ERK1/ERK2 (Homo sapiens) (UniProt P27361+P28482); assay: Inhibition of Mitogen-activated protein kinase 3/Mitogen-activated protein kinase 1 (ERK) at 10 uM; format: protein assay
Outline: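 MCF-7 cells stimulated with EGF; ERK1/2 activity measured with a modified cell-signalling ERK1/2 kinase kit in presence of compound.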

[6] = molecular target: T1, Myeloperoxidase (Mus musculus) (UniProt P11247); assay: Inhibition of myeloperoxidase (MPO) activity induced by TPA in murine chronic irritative contact dermatitis model at 0.5 mg/ear (in vivo); format: organism-based
T1 sequence (whole entry): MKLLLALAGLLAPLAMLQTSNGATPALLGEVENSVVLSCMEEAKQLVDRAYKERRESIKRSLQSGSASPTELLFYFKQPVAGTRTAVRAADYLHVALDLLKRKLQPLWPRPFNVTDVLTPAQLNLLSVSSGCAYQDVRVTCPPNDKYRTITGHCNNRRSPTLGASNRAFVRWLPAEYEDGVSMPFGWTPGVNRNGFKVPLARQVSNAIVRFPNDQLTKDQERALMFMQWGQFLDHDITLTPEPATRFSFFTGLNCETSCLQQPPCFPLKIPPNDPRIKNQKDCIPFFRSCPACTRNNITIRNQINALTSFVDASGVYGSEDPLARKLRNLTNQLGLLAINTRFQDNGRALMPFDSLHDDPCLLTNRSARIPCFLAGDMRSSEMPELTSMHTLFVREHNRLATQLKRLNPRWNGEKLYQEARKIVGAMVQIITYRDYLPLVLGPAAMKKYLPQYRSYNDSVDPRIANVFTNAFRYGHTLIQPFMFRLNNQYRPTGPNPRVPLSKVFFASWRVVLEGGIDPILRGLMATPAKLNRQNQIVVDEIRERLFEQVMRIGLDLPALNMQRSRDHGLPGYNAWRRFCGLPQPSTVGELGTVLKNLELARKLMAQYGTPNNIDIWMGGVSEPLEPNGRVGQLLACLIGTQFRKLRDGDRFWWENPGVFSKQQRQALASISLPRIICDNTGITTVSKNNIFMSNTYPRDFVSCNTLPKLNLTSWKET

MAP kinase p38 [7] = molecular target: T2, MAP kinase p38 (Homo sapiens, UniProt O15264+Q15759+Q16539+P53778); assay: In vitro inhibition of TNF-alpha release from LPS stimulated human peripheral blood mononuclear cells.; format: functional
Outline: (§4)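 Human PBMC from buffy coats (Lymphoprep), 5×10^5 cells/mL in RPMI1640 with 2% FCS, glutamine, penicillin/streptomycin; 30 min preincubation with compound, then LPS stimulation, 18 h at 37 °C, 5% CO2.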

MAP kinase p38 [8] = molecular target: T2, MAP kinase p38; assay: In vitro inhibition of cytokine IL-6 release by human […]; format: functional
Outline: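 PBMC isolated from buffy coats, 5×10^5 cells/mL in RPMI1640 plus 2% FCS, glutamine and antibiotics. Compound added 30 min before LPS; culture 6 h. Supernatant IL-6 or IL-8 quantified by ELISA kits.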

[9] = molecular target: T1, Myeloperoxidase (Mus musculus); assay: Inhibition of myeloperoxidase (MPO) activity induced by oxazolone in murine allergic contact dermatitis model at 0.5 mg/ear at 72 hr (in vivo)
Mus musculus [10] = species on record: Mus musculus; assay: Inhibition of ear swelling induced by oxazolone induced murine allergic contact dermatitis model at 0.5 mg/ear at 72 hr; format: functional; outline: as §3
[11] = molecular target: Mitogen-activated protein kinase 11 (Homo sapiens) (UniProt Q15759); assay: Inhibition of Mitogen-activated protein kinase p38 beta at 1 uM
Outline: (§5)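 FLAG-tagged p38 isoform cDNA (β2, γ or δ) transfected into COS-1 cells; kinase activity of the expressed isoform measured with compound at 1 μM.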

[12] = molecular target: T3, Mitogen-activated protein kinase 12 (Homo sapiens) (UniProt P53778); assay: Inhibition of Mitogen-activated protein kinase p38 gamma at 1 uM; outline: as §5
T3 sequence (whole entry): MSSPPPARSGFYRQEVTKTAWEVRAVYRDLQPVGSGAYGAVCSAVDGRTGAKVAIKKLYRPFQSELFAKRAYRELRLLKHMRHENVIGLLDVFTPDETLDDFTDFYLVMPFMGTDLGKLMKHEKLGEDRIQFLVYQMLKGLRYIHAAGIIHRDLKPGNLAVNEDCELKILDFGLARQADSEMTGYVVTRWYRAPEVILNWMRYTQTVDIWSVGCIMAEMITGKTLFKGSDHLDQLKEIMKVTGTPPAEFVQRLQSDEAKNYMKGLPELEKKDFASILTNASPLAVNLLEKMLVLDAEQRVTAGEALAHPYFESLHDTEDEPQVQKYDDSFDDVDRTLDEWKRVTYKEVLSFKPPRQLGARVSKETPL

Homo sapiens [13] = species on record: Homo sapiens; assay: In vitro inhibition of cytokine IL-2 release by human […]; format: functional; outline: as §1
[14] = molecular target: Mitogen-activated protein kinase 8 (Homo sapiens) (UniProt P45983); assay: Inhibition of c-Jun N-terminal kinase 1 at 10 uM
Outline: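 JNK1 activity from UV-stimulated MCF-7 cells, measured with a JNK1 kinase kit in presence of compound.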

[15] = molecular target: T4, Mitogen-activated protein kinase 14 (Homo sapiens, UniProt Q16539); assay: Inhibition of Mitogen-activated protein kinase p38 alpha at 1 uM
Outline: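 FLAG-tagged p38α cDNA was transfected into COS-1 cells. Kinase activity of the expressed isoform was measured with compound at 1 μM.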

MAP kinase p38 [16] = molecular target: T2, MAP kinase p38; assay: In vitro inhibition of cytokine IL-10 release by human […]; format: functional
Outline: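 Buffy-coat PBMC at 5×10^5 cells/mL in RPMI1640 with 10% FCS, glutamine, antibiotics; 30 min compound preincubation, then phytohemagglutinin stimulation and 48 h incubation.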

Homo sapiens [17] = species on record: Homo sapiens; assay: In vitro inhibition of cytokine IL-12 release by human […]; format: functional; outline: as §1
[18] = molecular target: T4, Mitogen-activated protein kinase 14; assay: In vitro inhibitory activity determined against human mitogen-activated protein kinase p38 alpha
MAP kinase p38 [19] = molecular target: T2, MAP kinase p38; assay: In vitro inhibition of IL1-beta release from LPS stimulated human peripheral blood mononuclear cells.; format: functional; outline: as §4
MAP kinase p38 [20] = molecular target: T2, MAP kinase p38; assay: In vitro inhibition of cytokine IL-8 release by human peripheral blood mononuclear cells
[21] = molecular target: T5, Mitogen-activated protein kinase 13 (Homo sapiens) (UniProt O15264); assay: Inhibition of Mitogen-activated protein kinase p38 delta at 1 uM; outline: as §5
T5 sequence (whole entry): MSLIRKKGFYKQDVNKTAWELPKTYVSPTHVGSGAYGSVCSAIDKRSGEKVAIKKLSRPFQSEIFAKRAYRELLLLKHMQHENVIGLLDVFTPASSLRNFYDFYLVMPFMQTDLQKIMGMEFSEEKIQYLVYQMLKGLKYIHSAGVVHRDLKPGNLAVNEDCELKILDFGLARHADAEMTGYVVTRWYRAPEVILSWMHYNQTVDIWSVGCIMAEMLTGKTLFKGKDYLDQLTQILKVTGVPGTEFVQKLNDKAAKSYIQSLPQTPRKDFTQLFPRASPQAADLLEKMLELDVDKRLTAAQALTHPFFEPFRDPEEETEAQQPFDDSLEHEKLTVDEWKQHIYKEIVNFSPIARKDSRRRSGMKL

Mus musculus [22] = species on record: Mus musculus; assay: Inhibition of ear swelling induced by oxazolone induced murine allergic contact dermatitis model at 0.5 mg/ear at 48 hr; format: functional; outline: as §3
Mus musculus [23] = assay: Inhibition of ear swelling induced by oxazolone in murine allergic contact dermatitis model at 0.001 mg/ear at 24 hr (in vivo); format: functional; outline: as §3
Mus musculus [24] = assay: Inhibition of ear swelling induced by oxazolone in murine allergic contact dermatitis model at 0.001 mg/ear at 72 hr (in vivo); format: functional; outline: as §3
Mus musculus [25] = assay: Inhibition of ear swelling induced by oxazolone in murine allergic contact dermatitis model at 0.5 mg/ear at 48 hr (in vivo)
[26] = molecular target: T1, Myeloperoxidase (Mus musculus); assay: Inhibition of myeloperoxidase (MPO) activity induced by oxazolone in murine allergic contact dermatitis model at 0.001 mg/ear at 24 hr (in vivo); format: organism-based
Mus musculus [27] = assay: Inhibition of ear swelling in oxazolone induced murine allergic contact dermatitis model at 0.5 mg/ear at 72 hr (in vivo); format: functional; outline: as §3
Mus musculus [28] = assay: Inhibition of ear swelling in oxazolone induced murine allergic contact dermatitis model at 0.5 mg/ear at 48 hr (in vivo); format: functional; outline: as §3
Mus musculus [29] = assay: Inhibition of ear swelling in oxazolone-induced murine allergic contact dermatitis at 0.5 mg/ear at 24 hr (in vivo); format: functional; outline: as §3

T4 sequence (Q16539 whole entry, canonical isoform): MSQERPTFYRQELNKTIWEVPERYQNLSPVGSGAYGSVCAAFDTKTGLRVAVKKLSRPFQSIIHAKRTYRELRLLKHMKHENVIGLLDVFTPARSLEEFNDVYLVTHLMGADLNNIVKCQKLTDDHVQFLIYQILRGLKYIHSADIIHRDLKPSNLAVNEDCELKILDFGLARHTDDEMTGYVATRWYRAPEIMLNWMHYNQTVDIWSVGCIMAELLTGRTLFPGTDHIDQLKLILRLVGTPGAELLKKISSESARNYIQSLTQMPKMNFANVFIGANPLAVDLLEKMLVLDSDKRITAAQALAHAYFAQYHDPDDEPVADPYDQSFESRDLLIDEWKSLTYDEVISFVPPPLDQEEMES
Sequence of Mitogen-activated protein kinase 11 (Homo sapiens) (Q15759 whole entry, canonical isoform): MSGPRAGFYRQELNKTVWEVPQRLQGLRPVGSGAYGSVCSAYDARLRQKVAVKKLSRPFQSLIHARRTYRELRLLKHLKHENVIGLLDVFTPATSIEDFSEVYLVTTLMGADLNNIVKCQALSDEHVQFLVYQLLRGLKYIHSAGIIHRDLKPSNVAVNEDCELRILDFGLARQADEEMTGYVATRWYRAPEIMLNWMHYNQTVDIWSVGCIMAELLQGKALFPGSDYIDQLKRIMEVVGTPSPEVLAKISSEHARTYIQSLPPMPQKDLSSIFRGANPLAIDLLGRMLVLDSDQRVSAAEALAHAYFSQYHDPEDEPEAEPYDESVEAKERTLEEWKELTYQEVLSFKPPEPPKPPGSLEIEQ
Sequence of Mitogen-activated protein kinase; ERK1/ERK2 (Homo sapiens) (P27361 whole entry, looked up): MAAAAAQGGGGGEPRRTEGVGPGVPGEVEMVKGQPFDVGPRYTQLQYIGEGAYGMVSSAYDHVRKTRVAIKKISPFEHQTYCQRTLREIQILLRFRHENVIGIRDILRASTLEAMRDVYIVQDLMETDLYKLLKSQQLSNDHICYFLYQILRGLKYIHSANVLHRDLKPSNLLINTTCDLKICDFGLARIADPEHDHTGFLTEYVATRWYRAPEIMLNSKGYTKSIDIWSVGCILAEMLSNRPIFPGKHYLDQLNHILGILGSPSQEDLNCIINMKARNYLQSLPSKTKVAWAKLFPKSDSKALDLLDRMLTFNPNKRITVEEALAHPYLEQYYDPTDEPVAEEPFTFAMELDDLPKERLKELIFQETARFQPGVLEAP
Sequence of Mitogen-activated protein kinase; ERK1/ERK2 (Homo sapiens) (P28482 whole entry, looked up): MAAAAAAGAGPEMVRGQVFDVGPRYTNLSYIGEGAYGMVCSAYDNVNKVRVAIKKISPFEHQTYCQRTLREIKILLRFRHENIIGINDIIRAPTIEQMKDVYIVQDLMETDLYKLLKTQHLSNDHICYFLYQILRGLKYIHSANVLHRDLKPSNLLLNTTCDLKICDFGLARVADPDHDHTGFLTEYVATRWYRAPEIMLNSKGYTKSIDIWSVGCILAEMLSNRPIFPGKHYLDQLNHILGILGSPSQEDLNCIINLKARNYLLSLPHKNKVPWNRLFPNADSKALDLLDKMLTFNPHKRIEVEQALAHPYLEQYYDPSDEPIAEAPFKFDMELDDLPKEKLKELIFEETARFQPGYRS
Sequence of Mitogen-activated protein kinase 8 (Homo sapiens) (P45983 whole entry): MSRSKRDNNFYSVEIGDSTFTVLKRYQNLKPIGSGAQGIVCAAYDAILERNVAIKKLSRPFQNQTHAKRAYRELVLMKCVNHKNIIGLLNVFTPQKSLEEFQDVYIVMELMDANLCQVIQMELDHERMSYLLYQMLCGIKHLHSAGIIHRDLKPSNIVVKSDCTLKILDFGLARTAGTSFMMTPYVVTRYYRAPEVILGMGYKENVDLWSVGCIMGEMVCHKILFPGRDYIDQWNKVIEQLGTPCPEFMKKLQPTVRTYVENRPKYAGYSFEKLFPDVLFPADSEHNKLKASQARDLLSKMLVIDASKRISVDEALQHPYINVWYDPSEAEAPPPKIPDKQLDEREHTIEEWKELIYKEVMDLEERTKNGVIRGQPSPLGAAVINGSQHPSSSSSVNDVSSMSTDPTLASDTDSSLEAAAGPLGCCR

Row | Compound | IC50 (Homo sapiens [1]) [nM] | Inhibition (Mus musculus [2]) [%] | Inhibition (Mus musculus [4]) [%] | inhibition [5] [%] | inhibition [6] [%] | IC50 (MAP kinase p38 [7]) [nM] | IC50 (MAP kinase p38 [8]) [nM] | inhibition [9] [%] | inhibition [11] [%] | inhibition [12] [%] | IC50 (Homo sapiens [13]) [nM] | inhibition [15] [%] | IC50 (MAP kinase p38 [16]) [nM] | IC50 (Homo sapiens [17]) [nM] | IC50 [18] [nM] | IC50 (MAP kinase p38 [19]) [nM] | IC50 (MAP kinase p38 [20]) [nM] | inhibition [21] [%] | further results
1 | Cc1ccccc1C(=O)c1ccc(Nc2ccc(Br)cc2N)cc1Cl | > 1000 | 34 | 27 | 0 | 79 | 5 | 17 | 56 | 93 | 0 | > 1000 | 82 | 74 | > 1000 | 39 | 30 | 4 | 0 | Inhibition (Mus musculus [3]): 35%; Inhibition (Mus musculus [10]): 46%; inhibition [14]: 0%; Inhibition (Mus musculus [22]): 38%
2 | CCCCO[C@]1(C(=O)CO)CCC2C3CCC4=CC(=O)CCC4(C)C3C(O)CC21C (some centres not stated) | – | – | – | – | – | – | – | – | – | – | – | – | – | – | – | – | – | – | Inhibition (Mus musculus [23]): 43%; Inhibition (Mus musculus [24]): 55%; Inhibition (Mus musculus [25]): 55%; inhibition [26]: 41%
3 | Cc1ccccc1C(=O)c1ccc(Nc2ccccc2N)cc1Cl | > 1000 | 27 | 37 | 20 | 73 | 6 | 18 | 56 | 93 | 0 | > 1000 | 88 | 12 | > 1000 | 10 | 14 | 6 | 8 | Inhibition (Mus musculus [27]): 46%; Inhibition (Mus musculus [28]): 46%; Inhibition (Mus musculus [29]): 43%
